# Test results taken from ChEMBL document CHEMBL3044605, “Inhibition of the Fe(4)S(4)-cluster-containing protein IspH (LytB): electron paramagnetic resonance, metallacycles, and mechanisms” (J Am Chem Soc, 2010).
# Biological target: T1, 4-hydroxy-3-methylbut-2-enyl diphosphate reductase (Aquifex aeolicus (strain VF5), UniProt O67625)
# T1 sequence (O67625 whole entry): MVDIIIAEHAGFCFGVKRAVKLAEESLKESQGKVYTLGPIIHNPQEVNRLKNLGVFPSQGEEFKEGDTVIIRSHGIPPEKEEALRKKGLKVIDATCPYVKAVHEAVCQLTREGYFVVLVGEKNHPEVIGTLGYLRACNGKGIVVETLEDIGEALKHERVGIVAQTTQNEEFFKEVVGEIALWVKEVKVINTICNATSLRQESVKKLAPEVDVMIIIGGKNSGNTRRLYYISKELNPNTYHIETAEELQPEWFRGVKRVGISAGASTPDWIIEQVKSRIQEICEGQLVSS
# Experiment: Inhibition of Aquifex aeolicus IspH expressed in Escherichia coli BL21 (DE3) using HMBPP substrate
# Type: single protein
# Outline: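 A. aeolicus IspH expressed in BL-21(DE3), Ni-NTA purified, Fe4S4 cluster reconstituted anaerobically (DTT, sulfur, FeCl3; A410/A280 ≥0.38). Anaerobic assay, room temp, pH 8.0 Tris/NaCl/glycerol buffer, 0.4 mM dithionite, 2 mM methyl viologen, 72 nM IspH. Inhibitor preincubated 10 min, then 34 μM HMBPP added. Initial rates at 732 nm, dose-response fit for IC50; Ki via Cheng-Prusoff (KM 7 μM).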
SMILES,IC50 [µM],Ki [µM]
Cc1ccc[n+](CC(O)(P(=O)([O-])O)P(=O)(O)O)c1 (configuration not stated),540,–
CC(Cc1cccnc1)(P(=O)(O)O)P(=O)(O)O,> 1000,–
O=P(O)(O)OP(=O)(O)OCc1cccnc1,38,–
O=P(O)(O)OP(=O)(O)OCc1ccc(Cl)nc1,3700,–
O=P(O)(O)C(CNc1ccccn1)P(=O)(O)O,> 1000,–
O=P(O)(O)C(O)(Cc1ccccn1)P(=O)(O)O,485,–
Cc1ccnc(NC(P(=O)(O)O)P(=O)(O)O)c1,67,–
O=P(O)(O)C(Cc1cccnc1)P(=O)(O)O,> 1000,–
C[n+]1cccc(CC(O)(P(=O)(O)O)P(=O)(O)O)c1,> 1000,–
N#CCCOP(=O)(O)OP(=O)(O)O [2-CYANOETHYL DIPHOSPHATE],53,–
O=P(O)(O)OP(=O)(O)OCC#CCO [4-HYDROXYBUT-2-YNYL DIPHOSPHATE],26,–
O=P(O)(O)OP(=O)(O)OCc1ccccn1 [(PYRIDIN-2-YL)-METHYL-DIPHOSPHATE],1200,–
O=P(O)(O)OP(=O)(O)OCc1ccncc1 [(PYRIDIN-4-YL)-METHYL-DIPHOSPHATE],149,–
C#CCCOP(=O)(O)OP(=O)(O)O [BUT-3-YNYL DIPHOSPHATE],0.45,0.06
N#CCOP(=O)(O)OP(=O)(O)O [CYANOMETHYL DIPHOSPHATE],245,–
C#CCCCOP(=O)(O)OP(=O)(O)O [PENT-4-YNYL DIPHOSPHATE],6.5,–
C#CCOP(=O)(O)OP(=O)(O)O [PROP-2-YNYL DIPHOSPHATE],6.7,–
O=P(O)(O)OP(=O)(O)OCCc1cccnc1 [PYRIDIN-3-YL-ETHYL-DIPHOSPHATE],9.1,1.2
O=P(O)(O)OP(=O)(O)OCCCc1cccnc1 [PYRIDIN-3-YL-PROPYL-DIPHOSPHATE],463,–
O=P(O)(O)C(O)(Cc1cccnc1)P(=O)(O)O [RISEDRONIC ACID],> 1000,–
